Series [1] concerns P450 2B4 mutants. The series is classed as biochemical, rabbit (Oryctolagus cuniculus). The following applies: each mutant except the inactive H172F.
For series [2], the target named is T1, P450 2B4 H172Q (Oryctolagus cuniculus, UniProt P00178, H172Q).
T1 sequence (P00178 with tags, fused parts or gaps H172Q limits assumed): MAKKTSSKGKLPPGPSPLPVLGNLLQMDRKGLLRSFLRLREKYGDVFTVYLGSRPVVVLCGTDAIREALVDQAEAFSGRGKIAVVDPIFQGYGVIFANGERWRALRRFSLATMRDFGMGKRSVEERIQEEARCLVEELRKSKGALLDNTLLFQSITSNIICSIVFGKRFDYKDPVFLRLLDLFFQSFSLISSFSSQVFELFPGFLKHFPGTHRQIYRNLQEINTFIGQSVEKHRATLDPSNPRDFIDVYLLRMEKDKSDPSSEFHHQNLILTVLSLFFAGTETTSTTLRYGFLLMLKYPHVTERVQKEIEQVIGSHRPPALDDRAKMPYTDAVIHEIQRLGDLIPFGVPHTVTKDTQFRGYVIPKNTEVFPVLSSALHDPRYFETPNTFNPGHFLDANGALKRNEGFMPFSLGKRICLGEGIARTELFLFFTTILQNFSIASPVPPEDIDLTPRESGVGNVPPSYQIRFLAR
In kind it is biochemical, rabbit (Oryctolagus cuniculus).

Series [3] deals with T2, P450 2B4 H172F (Oryctolagus cuniculus, UniProt P00178, H172F).
T2 sequence (P00178 with tags, fused parts or gaps H172F limits assumed): T1 sequence (P00178 with tags, fused parts or gaps H172Q limits assumed) with Q153F

Series [4] deals with T2, P450 2B4 H172F. This is another data set of the same source.
In series [5] the target is T3, P450 2B4 H172A (Oryctolagus cuniculus, UniProt P00178, H172A).
T3 sequence (P00178 with tags, fused parts or gaps H172A limits assumed): T1 sequence (P00178 with tags, fused parts or gaps H172Q limits assumed) with Q153A
The series is classed as biochemical, rabbit (Oryctolagus cuniculus).

In series [6] the target is T4, P450 2B4 E474D (Oryctolagus cuniculus, UniProt P00178, E474D).
T4 sequence (P00178 with tags, fused parts or gaps E474D limits assumed): T1 sequence (P00178 with tags, fused parts or gaps H172Q limits assumed) with Q153H, E455D
The series is classed as biochemical, rabbit (Oryctolagus cuniculus).

Series [7] addresses T4, P450 2B4 E474D. In words: Inhibition of 7-EFC O-deethylation by imidazole inhibitors. The series is classed as biochemical, rabbit (Oryctolagus cuniculus).
Series [8] concerns the target T5, P450 2B4 wild type (Oryctolagus cuniculus, UniProt P00178).
T5 sequence (P00178 with tags, fused parts or gaps limits assumed): T1 sequence (P00178 with tags, fused parts or gaps H172Q limits assumed) with Q153H
The description is as above. In kind it is biochemical, rabbit (Oryctolagus cuniculus).

For series [9], the target named is T6, P450 2B4 E474Q (Oryctolagus cuniculus, UniProt P00178, E474Q).
T6 sequence (P00178 with tags, fused parts or gaps E474Q limits assumed): T1 sequence (P00178 with tags, fused parts or gaps H172Q limits assumed) with Q153H, E455Q
The description is as above. In kind it is biochemical, rabbit (Oryctolagus cuniculus).

The target in series [10] is T3, P450 2B4 H172A. The series is described as above. The series is classed as biochemical, rabbit (Oryctolagus cuniculus).
The target of series [11] is T7, P450 2B4 L437A (Oryctolagus cuniculus, UniProt P00178, L437A).
T7 sequence (P00178 with tags, fused parts or gaps L437A limits assumed): T1 sequence (P00178 with tags, fused parts or gaps H172Q limits assumed) with Q153H, L418A
The description is as above. The series is classed as biochemical, rabbit (Oryctolagus cuniculus). The conditions noted are these: rabbit, pH 7.4, probe 7-EFC (50 μM), O-deethylation.

For series [12], the target named is T1, P450 2B4 H172Q. Described as above. In kind it is biochemical, rabbit (Oryctolagus cuniculus).
Series [13] has as its target T2, P450 2B4 H172F. Briefly: Spectral binding titration of imidazole ligands. The following applies: 2B4 H172F versus wild type. Also on record: species or system rabbit (Oryctolagus cuniculus). Summed up: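 Protein was the His-tagged 2B4dH construct (single mutants or wild type), expressed in TOPP3 cells and Ni-NTA purified. Spectra 350–700 nm recorded after serial 5 μl additions of 100 μM 4-CPI or bifonazole. Ks came from a tight-binding equation fit, and the 4-CPI/bifonazole Ks ratio was calculated.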

Substitutions are numbered along the chain they refer to. A value given as a limit tells only on which side of the number the result lay.

Regarding `COc1ccc2c(C(F)(F)F)cc(=O)oc2c1` [7-MFC, 7-methoxy-4-(trifluoromethyl)coumarin], the “change in KM versus wild type” value in series [1] was below 2 fold. In addition, the “decrease (change) in kcat versus wild type” value in series [2] and in series [5] was ~ 2 fold throughout. For the same compound, the kcat in series [3] was 0 s⁻¹. The “substrate turnover (activity)” value in series [4] is “inactive”.
As to `CCOc1ccc2c(C(F)(F)F)cc(=O)oc2c1` [7-EFC, 7-ethoxy-4-(trifluoromethyl)coumarin], in [6], the “decrease (change) in kcat versus wild type” value is given as above 20 fold. Further, the kcat in series [3] was determined as 0 s⁻¹. The “substrate turnover (activity)” value in [4] is “inactive”.
As to `c1ccc(-c2ccc(C(c3ccccc3)n3ccnc3)cc2)cc1` (stereo not drawn) [Bifonazole, bifonazole], the IC50 came to 0.62 µM in series [7]; 0.9 µM in series [8]; 0.81 µM in series [9]; 0.58 µM in [10]; 0.76 µM in series [12]. In [11], this compound yielded an IC50 at 10 min of 0.05 µM. Further, in series [13], the “Ks (spectral dissociation constant) higher than wild type 2B4” value was ~ 20 times.

Values taken from paper PMC3911823 (The FEBS journal, 2011).
